According to ChEMBL document CHEMBL1140225, “Design of annulated pyrazoles as inhibitors of HIV-1 reverse transcriptase” (J Med Chem, 2008):

Assays:
[1] = system: Human immunodeficiency virus; experiment: Antiviral activity against […] HIV HXB2 with reverse transcriptase […]/Tyr181Cys mutation in human MT4 cells assessed as protection against virus-induced cell death after 5 days by MTT assay; assay type: functional, organism-based; details: Human immunodeficiency virus 1, MT4, 120 h
[2] = system: Human immunodeficiency virus; experiment: Antiviral activity against wild type HIV HXB2 in human MT4 cells assessed as protection against virus-induced cell death after 5 days by MTT assay; assay type: functional, organism-based; details: Human immunodeficiency virus 1, MT4, 120 h
[3] = target: Human immunodeficiency virus type 1 reverse transcriptase (Human immunodeficiency virus 1, UniProt Q72547); experiment: Inhibition of RNA-dependent DNA polymerase activity of wild type HIV1 reverse transcriptase by SPA
[4] = target: Human immunodeficiency virus type 1 reverse transcriptase (Human immunodeficiency virus 1, UniProt Q72547, K103N/Y181C); experiment: Inhibition of RNA-dependent DNA polymerase activity of HIV1 reverse transcriptase Lys103Asn/Tyr181Cys mutant by SPA
[5] = Clearance in rat at 0.5 mg/kg, iv; details: in vivo
[6] = Volume of distribution at steady state in rat at 0.5 mg/kg, iv; details: in vivo, read-out: Vdss
[7] = system: Human immunodeficiency virus; experiment: Antiviral activity against NNRTI-resistant HIV HXB2 isolate 20 with reverse transcriptase K103, Y181 mutation in human MT4 cells assessed as protection against virus-induced cell death after 5 days by MTT assay; assay type: functional, organism-based; details: Human immunodeficiency virus 1, MT4, 120 h
[8] = Half life in monkey at 0.5 mg/kg, iv; details: rhesus monkey, in vivo
[9] = system: Human immunodeficiency virus; experiment: Antiviral activity against NNRTI-resistant HIV HXB2 with reverse transcriptase 190S mutation in human MT4 cells assessed as protection against virus-induced cell death after 5 days by MTT assay; assay type: functional, organism-based; details: Human immunodeficiency virus 1, MT4, 120 h
Summary of the method: (§1)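 MT4 cells in log-phase growth (2 × 10⁶) infected with HXB2-strain HIV at 0.0001 infectious units/cell for 1 h at 37 °C, washed in PBS, then plated at 3.5 × 10⁴ cells/well. Serial 2-fold dilutions, four replicates, final 625-1.22 nM, in RPMI 1640/10% FCS. Incubated 5 days at 37 °C, 5% CO₂. MTT added for 2 h, absorbance read at 540/690 nm. % protection vs uninfected and virus controls; IC50 taken from plot against log concentration.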

[10] = system: Human immunodeficiency virus; experiment: Antiviral activity against wild type HIV HXB2 in human MT4 cells assessed as protection against virus-induced cell death after 5 days by MTT assay in presence of 40% human serum; assay type: functional, organism-based; details: Human immunodeficiency virus 1, MT4, 120 h
[11] = Clearance in monkey at 0.5 mg/kg, iv; details: rhesus monkey, in vivo
[12] = Half life in dog at 0.5 mg/kg, iv; details: in vivo
[13] = system: Human immunodeficiency virus; experiment: Antiviral activity against NNRTI-resistant HIV HXB2 with reverse transcriptase 103N mutation in human MT4 cells assessed as protection against virus-induced cell death after 5 days by MTT assay; assay type: functional, organism-based; details: Human immunodeficiency virus 1, MT4, 120 h; summary of the method: as §1
[14] = Volume of distribution at steady state in monkey at 0.5 mg/kg, iv; details: rhesus monkey, in vivo, read-out: Vdss
[15] = Volume of distribution at steady state in dog at 0.5 mg/kg, iv; details: in vivo, read-out: Vdss
[16] = system: Human immunodeficiency virus; experiment: Antiviral activity against NNRTI-resistant HIV HXB2 with reverse transcriptase 188H mutation in human MT4 cells assessed as protection against virus-induced cell death after 5 days by MTT assay; assay type: functional, organism-based; details: Human immunodeficiency virus 1, MT4; summary of the method: as §1
[17] = system: Human immunodeficiency virus; experiment: Antiviral activity against NNRTI-resistant HIV HXB2 with reverse transcriptase 138K mutation in human MT4 cells assessed as protection against virus-induced cell death after 5 days by MTT assay; assay type: functional, organism-based; details: Human immunodeficiency virus 1, MT4, 120 h; summary of the method: as §1
[18] = system: Human immunodeficiency virus; experiment: Antiviral activity against NNRTI-resistant HIV HXB2 isolate 17 with reverse transcriptase A98, K103, Y181 mutation in human MT4 cells assessed as protection against virus-induced cell death after 5 days by MTT assay; assay type: functional, organism-based; details: Human immunodeficiency virus 1, MT4, 120 h
[19] = system: Human immunodeficiency virus; experiment: Antiviral activity against NNRTI-resistant HIV HXB2 with reverse transcriptase 100I mutation in human MT4 cells assessed as protection against virus-induced cell death after 5 days by MTT assay; assay type: functional, organism-based; details: Human immunodeficiency virus 1, MT4, 120 h; summary of the method: as §1
[20] = system: Human immunodeficiency virus; experiment: Antiviral activity against NNRTI-resistant HIV HXB2 isolate 29 with reverse transcriptase K103, Y181 mutation in human MT4 cells assessed as protection against virus-induced cell death after 5 days by MTT assay; assay type: functional, organism-based; details: Human immunodeficiency virus 1, MT4, 120 h
[21] = Clearance in dog at 0.5 mg/kg, iv; details: in vivo
[22] = system: Human immunodeficiency virus; experiment: Antiviral activity against NNRTI-resistant HIV HXB2 with reverse transcriptase 101E mutation in human MT4 cells assessed as protection against virus-induced cell death after 5 days by MTT assay; assay type: functional, organism-based; details: Human immunodeficiency virus 1, MT4, 120 h; summary of the method: as §1
[23] = system: Human immunodeficiency virus; experiment: Antiviral activity against NNRTI-resistant HIV HXB2 isolate 21 with reverse transcriptase K103, V179, Y181 mutation in human MT4 cells assessed as protection against virus-induced cell death after 5 days by MTT assay; assay type: functional, organism-based; details: Human immunodeficiency virus 1, MT4, 120 h
[24] = Half life in rat at 0.5 mg/kg, iv; details: in vivo
[25] = system: Human immunodeficiency virus; experiment: Antiviral activity against NNRTI-resistant HIV HXB2 with reverse transcriptase 106A mutation in human MT4 cells assessed as protection against virus-induced cell death after 5 days by MTT assay; assay type: functional, organism-based; details: Human immunodeficiency virus 1, MT4, 120 h; summary of the method: as §1
[26] = system: Human immunodeficiency virus; experiment: Antiviral activity against NNRTI-resistant HIV HXB2 isolate 16 with reverse transcriptase K103, P225 mutation in human MT4 cells assessed as protection against virus-induced cell death after 5 days by MTT assay; assay type: functional, organism-based; details: Human immunodeficiency virus 1, MT4, 120 h
[27] = system: Human immunodeficiency virus; experiment: Antiviral activity against NNRTI-resistant HIV HXB2 with reverse transcriptase 225H mutation in human MT4 cells assessed as protection against virus-induced cell death after 5 days by MTT assay; assay type: functional, organism-based; details: Human immunodeficiency virus 1, MT4; summary of the method: as §1
[28] = Inhibition of RNA-dependent DNA polymerase activity of HIV1 reverse transcriptase Tyr181Cys mutant by SPA; parameters: species or system Human immunodeficiency virus 1
Summary of the method: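 Purified recombinant RT (1-3 nM final) with 18nt biotinylated DNA primer (32 nM) on a 47nt RNA template (64 nM). Run 30 min at 30 °C, stopped with EDTA, product captured on streptavidin SPA beads. IC50 by sigmoidal regression.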

[29] = target: Human immunodeficiency virus type 1 reverse transcriptase (Human immunodeficiency virus 1, UniProt Q72547, K103N); experiment: Inhibition of RNA-dependent DNA polymerase activity of HIV1 reverse transcriptase Lys103Asn mutant by SPA
[30] = system: Human immunodeficiency virus; experiment: Antiviral activity against NNRTI-resistant HIV HXB2 with reverse transcriptase 190A mutation in human MT4 cells assessed as protection against virus-induced cell death after 5 days by MTT assay; assay type: functional, organism-based; details: Human immunodeficiency virus 1, MT4, 120 h; summary of the method: as §1
[31] = system: Human immunodeficiency virus; experiment: Antiviral activity against NNRTI-resistant HIV HXB2 with reverse transcriptase 108I mutation in human MT4 cells assessed as protection against virus-induced cell death after 5 days by MTT assay; assay type: functional, organism-based; details: Human immunodeficiency virus 1, MT4, 120 h; summary of the method: as §1
[32] = system: Human immunodeficiency virus; experiment: Antiviral activity against NNRTI-resistant HIV HXB2 with reverse transcriptase 236L mutation in human MT4 cells assessed as protection against virus-induced cell death after 5 days by MTT assay; assay type: functional, organism-based; details: Human immunodeficiency virus 1, MT4, 120 h; summary of the method: as §1
[33] = system: Human immunodeficiency virus; experiment: Antiviral activity against NNRTI-resistant HIV HXB2 with reverse transcriptase 181I mutation in human MT4 cells assessed as protection against virus-induced cell death after 5 days by MTT assay; assay type: functional, organism-based; details: Human immunodeficiency virus 1, MT4, 120 h; summary of the method: as §1
[34] = system: Human immunodeficiency virus; experiment: Antiviral activity against NNRTI-resistant HIV HXB2 with reverse transcriptase 227L mutation in human MT4 cells assessed as protection against virus-induced cell death after 5 days by MTT assay; assay type: functional, organism-based; details: Human immunodeficiency virus 1, MT4, 120 h; summary of the method: as §1
[35] = system: Human immunodeficiency virus; experiment: Antiviral activity against NNRTI-resistant HIV HXB2 with reverse transcriptase 179D mutation in human MT4 cells assessed as protection against virus-induced cell death after 5 days by MTT assay; assay type: functional, organism-based; details: Human immunodeficiency virus 1, MT4, 120 h; summary of the method: as §1
[36] = system: Human immunodeficiency virus; experiment: Antiviral activity against NNRTI-resistant HIV HXB2 with reverse transcriptase 181C mutation in human MT4 cells assessed as protection against virus-induced cell death after 5 days by MTT assay; assay type: functional, organism-based; details: Human immunodeficiency virus 1, MT4, 120 h; summary of the method: as §1

N#Cc1cc(Cl)cc(Oc2c(Br)ccc(Cc3n[nH]c4ncccc34)c2F)c1
EC50 [1]: 12 nM | EC50 [2]: 1 nM | IC50 [3]: 8 nM

N#Cc1cc(Cl)cc(Oc2c(Br)ccc(Cc3n[nH]c4nccnc34)c2F)c1
EC50 [1]: > 100 nM | IC50 [4]: 14 nM | EC50 [2]: < 25 nM | IC50 [3]: 3 nM

Cn1ccc2c(Cc3ccc(Br)c(Oc4cc(Cl)cc(C#N)c4)c3F)n[nH]c2c1=O
EC50 [1]: 97 nM | IC50 [4]: 12 nM | EC50 [2]: 4 nM | IC50 [3]: 8 nM

N#Cc1cc(Cl)cc(Oc2c(Br)ccc(Cc3n[nH]c4c(N)cccc34)c2F)c1
EC50 [1]: 84 nM | IC50 [4]: 22 nM | EC50 [2]: 8 nM | IC50 [3]: 24 nM

N#Cc1cc(Cl)cc(Oc2c(Cl)ccc(Cc3n[nH]c4nnccc34)c2F)c1
clearance [5]: 2.9 mL/min/kg | Vd [6]: 0.91 L/kg | IC50 [7]: 4 nM | half-life [8]: 12.2 h | EC50 [9]: < 1 nM | EC50 [10]: 5 nM | clearance [11]: 1.3 mL/min/kg | EC50 [2]: 1 nM | half-life [12]: 5.6 h | EC50 [13]: < 1 nM | Vd [14]: 1.21 L/kg | Vd [15]: 0.99 L/kg | EC50 [16]: < 1 nM | EC50 [17]: 2 nM | IC50 [18]: 5 nM | EC50 [19]: < 1 nM | IC50 [20]: 2 nM | clearance [21]: 4.6 mL/min/kg | EC50 [22]: 2 nM | IC50 [23]: 3 nM | half-life [24]: 4.2 h | EC50 [25]: 2 nM | IC50 [26]: 3 nM | EC50 [27]: < 1 nM

Cc1cc(C#N)cc(Oc2ccc(Cc3n[nH]c4nnccc34)cc2Br)c1
IC50 [28]: 800 nM | EC50 [1]: > 100 nM | EC50 [2]: 17 nM | IC50 [29]: 120 nM

N#Cc1cc(Cl)cc(Oc2c(Br)ccc(Cc3n[nH]c4cnccc34)c2F)c1
EC50 [1]: 18 nM | IC50 [4]: 9 nM | EC50 [2]: 2 nM | IC50 [3]: 5 nM

N#Cc1cc(C#N)cc(Oc2c(Br)ccc(Cc3n[nH]c4nnccc34)c2F)c1
EC50 [1]: 3 nM | EC50 [2]: 1 nM

N#Cc1cc(Cl)cc(Oc2c(Br)ccc(Cc3n[nH]c4c(C#N)cccc34)c2F)c1
EC50 [1]: 53 nM | IC50 [4]: 15 nM | EC50 [2]: 5 nM | IC50 [3]: 24 nM

O=C1Nc2ccc(Cl)cc2[C@@](C#CC2CC2)(C(F)(F)F)O1 [EFAVIRENZ]
EC50 [30]: 6 nM | EC50 [31]: 3 nM | EC50 [9]: > 100 nM | EC50 [32]: < 1 nM | EC50 [10]: 18 nM | EC50 [33]: 2 nM | EC50 [34]: 1 nM | EC50 [35]: 8 nM | EC50 [13]: 66 nM | EC50 [36]: 3 nM | EC50 [16]: 4 nM | EC50 [17]: 2 nM | EC50 [19]: 7 nM | EC50 [22]: 12 nM | EC50 [25]: 6 nM | EC50 [27]: 1 nM

Cc1cc(C#N)cc(C)c1Oc1nc(Nc2ccc(C#N)cc2)nc(N)c1Br [ETRAVIRINE]
IC50 [7]: 7 nM | IC50 [18]: 14 nM | IC50 [20]: 3 nM | IC50 [23]: 17 nM | IC50 [26]: 1 nM
